Compound activity from PubChem.
Most compounds without a hit are left out; they make up all but 2.2% or so of the library.
MT stabilize HCS: microtubule stabilization, imaging screen | HeLa tubulin immunostaining HCS, 24 h; share of cells brighter than vehicle mean+2SD | % tubulin-high responders, % at 10 µM | 200,000 compounds, 0.83% hits;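 active = plate Z-score above 3 for both tubulin-high and condensed-nucleus cell shares, with cell loss under 80%, at 10 µM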;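 also: anti alpha tubulin signal scored within the nucleus-defined area of each cell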
IEC-6 tox: counter-screen for KLF5 inhibitors: cytotoxicity in IEC-6 cells | IEC-6 cytotoxicity, luminescence viability | inhibition, % at 5 µM | 290,000 compounds, 0.78% hits | AID 1825; in the data active = inhibition above about 22%
Ba/F3 V617F tox: loss of viability in JAK2V617F-driven Ba/F3 cells; Ba/F3 EpoR-JAK2V617F viability, ATP luminescence; inhibition, % at 5.6 µM; 220,000 compounds, 1.1% hits; AID 1446;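 active = inhibition above the campaign mean plus 3 SD over all tested compounds, cut at about 24% in these data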;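 also: cytokine-independent growth of Ba/F3 cells driven by EpoR plus mutant JAK2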
BaF3 tox: reduces parental Ba/F3 cell viability, JAK2V617F counter-screen. AID 1486. 220,000 compounds, 1.1% hits. inhibition, % at 5.6 µM. CellTiter-Glo ATP luminescence;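 active = inhibition above a per-campaign cutoff, the mean inhibition of all tested compounds plus 3 SD, cut at about 27% in these data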
b-catenin transl: beta-catenin nuclear translocation modulation | HeLa beta-catenin nuclear translocation, immunofluorescence imaging | nuclear translocation activity, % at 5 µM | 190,000 compounds, 0.3% hits | AID 1665;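 active = nuclear translocation activity above 50% at 5 µM, with a well cell count of 50 or more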;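 also: per-cell ratio of nuclear to cytoplasmic median beta-catenin stain intensity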
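assay system = human HeLa cells, endogenous beta-catenin | times = compound treatment 24 h, 37°C, 5% CO2 | detection = Anti-beta-catenin immunofluorescence on PFA-fixed, Triton-permeabilized cells, DAPI nuclei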
APP 5UTR inh: APP translation inhibition; SH-SY5Y APP 5'UTR-luciferase reporter, luminescence; inhibition, % at 2 µM; 190,000 compounds, 0.82% hits;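 active = inhibition above a set limit, derived from the sample mean plus 3 SD, cut at about 45% in these data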
Numbers stand for hits; – = inactive; · = not tested or not shown.

SMILES | MT stabilize HCS | IEC-6 tox | Ba/F3 V617F tox | BaF3 tox | b-catenin transl | APP 5UTR inh
CCn1ncc(/C=N\NC(=O)c2csc3ccccc23)c1C | 48 | – | – | – | 129 | –
COc1cc2c(cc1OC)C(c1ccc(N(C)C)cc1)NCC2 (centres undefined) | · | – | · | · | · | ·
COc1ccc(N2CCN(S(=O)(=O)c3cc(-c4cc(C)no4)ccc3C(C)C)CC2)cc1 | · | – | · | · | · | ·
CC1CCC(C(C)C)C(OC(=O)C[n+]2cc(-c3ccc(Cl)cc3)n3c2CCC3)C1 (centres undefined) | · | – | – | – | – | ·
O=C(Cn1cnc2ccccc21)Nc1ccc(SC(F)F)cc1 | – | – | 36 | 50 | – | –
O=C(/C=C/c1ccccc1[N+](=O)[O-])c1ccccc1Br | 29.1 | – | – | – | – | –
COc1ccc(CCNC(=O)c2noc(C)c2[N+](=O)[O-])cc1OC | · | – | · | · | · | ·
CCCCCCCCCCOC(=O)Cn1c(COc2ccccc2OC)[n+](C)c2ccccc21 | · | – | · | · | · | ·
CCN(Cc1ccccc1)S(=O)(=O)c1c(C)[nH]c(C)c1C(=O)N1CCCCC1 | · | – | · | · | · | ·
COc1cccc2sc(Nc3nnc(-c4ccccc4Cl)o3)nc12 | – | – | 82.1 | 85.1 | – | 84.7
COc1ccc(CCC(=O)Nc2ccc(S(=O)(=O)Nc3nccc(C)n3)cc2)cc1 | · | – | · | · | · | ·
CCn1c(SCC(=O)N/N=C/c2ccc(C)s2)nc2ccccc21 | 20.1 | – | – | – | – | –
C=CCCC1(C)C(=O)N(c2ccccc2)c2ccccc21 (centres undefined) | 19 | – | – | – | · | –
O=C(/C=C/c1ccco1)Nc1ccc(N2CCCC2)cc1 | 25 | – | – | – | – | –
COc1cc(C(=O)OCn2nnc3ccccc3c2=O)cc(OC)c1OC | – | – | – | – | 83 | –
Cc1occc1C(=O)N1CCN(c2ncccn2)CC1 | – | – | – | 92 | – | –
CCN(CC)Cc1c(C(=O)N/N=C/c2ccccn2)nnn1-c1nonc1N | · | – | · | · | · | ·
CC1(C)CC(=NNC(=O)c2n[nH]c3c2CCC3)CC(C)(C)N1 | – | – | – | – | – | 82.1
CCCC1(c2ccccc2)NC(=O)N(CC(=O)Nc2ccccc2C(F)(F)F)C1=O (centres undefined) | · | – | · | · | · | ·
CCc1nc(SCc2ccccc2C)n[nH]1 | · | – | · | · | · | ·
NNC(=O)CCc1c[nH]c2ccccc12 | – | – | – | – | – | –
Cc1ccc(S(=O)(=O)NC(C)CCc2ccccc2)cc1C(N)=O (centres undefined) | · | – | · | · | · | ·
O=C(OCN1C(=O)c2ccccc2C1=O)c1cccs1 | – | – | – | 94 | – | –
Cc1sc2ncnc(NCc3ccccc3)c2c1C | – | – | – | 35 | – | –
O=c1[nH]c(/C=C/c2ccc(Br)cc2)nc2ccccc12 | · | – | · | · | · | ·
SMILES | MT stabilize HCS | IEC-6 tox | Ba/F3 V617F tox | BaF3 tox | b-catenin transl | APP 5UTR inh
CCN1C/C(=C\c2cccc([N+](=O)[O-])c2)C(=O)/C(=C/c2cccc([N+](=O)[O-])c2)C1 | 28.4 | – | – | – | – | 96.0
CCN(CC)S(=O)(=O)c1ccc(Cl)c(NC(=O)COC(=O)c2cccn2C)c1 | 18 | – | – | – | – | –
Cn1c(-c2ccccc2[N+](=O)[O-])[n+](C)c2ccccc21 | · | – | 57 | 58 | – | ·
CCc1ccc(CN2CCC(C(=O)Nc3ccc(Oc4ccccc4)nc3)CC2)o1 | · | – | · | · | · | ·
Cc1sc2nc(CN(Cc3cccs3)C(=O)C3CC3)[nH]c(=O)c2c1C | – | – | – | 86 | – | –
CCN1CCN(CCCNC(=O)C2CCCN(c3nc4c(C)cc(C)cc4s3)C2)CC1 (centres undefined) | · | – | · | · | · | ·
CN1/C(=C\C(=O)c2cccc(S(=O)(=O)N3CCCCC3)c2)C(C)(C)c2ccccc21 | – | – | – | – | · | –
O=C(N/N=C/c1sc2ccccc2c1O)c1cccc2ccccc12 | – | – | – | – | – | 48
c1csc(CNc2ncnc3sccc23)c1 | – | – | 34 | 36 | · | –
Clc1ccc2nc3c4ccccc4cnn3c2c1 | 17.1 | – | – | – | – | –
CCCN1C=CC(=C2C(=O)c3ccccc3C2=O)C=C1 | – | – | – | – | · | 81
C=CCn1c(-c2ccc(OC)cc2)nc2ccccc21 | – | – | 42 | 38 | – | –
COc1ccc(C2c3c(-c4ccccc4O)n[nH]c3C(=O)N2CCc2ccc(OC)c(OC)c2)cc1 (centres undefined) | – | – | – | – | · | –
CCCOc1ccc(CSc2nc3ccccc3[nH]2)cc1 | – | – | – | 44 | · | –
